Assay results gathered from unrelated publications.

The inhibition of `NCC(=O)Nc1ccccc1/N=c1\cc(-c2ccc3c(c2)OCCO3)oc2ccccc12` is reported as -2.55% (MOLM-13; cell growth or viability, CCK-8; 1 µM).
`CCCCCCCCCCCCCCCCCCOc1ccccc1CC(=O)OCC[N+](CC)(CC)CC` gave an inhibition of 86.9% (NCI-H23; cell growth or viability, SRB; 10 µM).
`COc1ccc2/c(=N/c3ccccc3NC(=O)[C@@H](N)C(C)(C)C)cc(-c3ccc4c(c3)OCO4)oc2c1` has an inhibition of 4.55% (MOLM-13; cell growth or viability, CCK-8; 1 µM).
`CC(C)C[C@H](NC(=O)[C@H](Cc1ccccc1)NC(=O)c1cnccn1)B(O)O` has a viability of 90.7% (CHP-212; cell growth or viability, SRB; 41.15 nM).
`Cc1c(Cl)c(=O)oc2cc(OCCCCSC#N)ccc12` gave a GI50 of 5.8 µM (SW1573; cell growth or viability, SRB).
`CNC(=O)c1cc(Oc2ccc(NC(=O)Nc3ccc(Cl)c(C(F)(F)F)c3)cc2)ccn1` has an IC50 of 5.06 µM (Bel-7402; cell growth or viability, MTT; 48 h).
`[NH2][Pt]([NH2])([Cl])[Cl]` gave an IC50 of 75.8 µM (NCI-H1573; cell growth or viability, MTT; 48 h).
For `COc1ncnc(C2CC2)c1-c1ncc2cnn(Cc3ccc(-c4nc(C(F)(F)F)cn4C(C)C)cc3)c2n1`, the viability was 76.7% (CHP-212; cell growth or viability, SRB; 25 µM).
With `COC(=O)[C@H]1[C@@H](O)[C@@]2(O)c3c(OC)cc(O[C@@H]4O[C@@H]([C@H](O)CO)CO[C@H]4OC)cc3O[C@@]2(c2ccc(OC)cc2)[C@@H]1c1ccccc1` the IC50 was 0.005 µM (C6661; cell growth or viability, MTS; 72 h).
`O=c1[nH]cc(F)c(=O)[nH]1` gave an IC50 of 15.8 µM (Bel-7402; cell growth or viability, MTT; 48 h).
The inhibition of `Oc1cccc(-c2nc(N3CCOCC3)c3oc4ncccc4c3n2)c1` is reported as 14.3% (MOLM-13; cell growth or viability, CCK-8; 1 µM).
With `CCCCCCCCCCCCCCCCCCOc1ccccc1CC(=O)OCC[N+]1(C)CCOCC1` the inhibition was 33.5% (NCI-H23; cell growth or viability, SRB; 10 µM).
For `COc1cccc2c1C(=O)c1c(O)c3c(c(O)c1C2=O)C[C@@](O)(C(=O)CO)C[C@@H]3O[C@H]1C[C@H](N)[C@H](O)[C@H](C)O1`, the viability was 19.4% (CHP-212; cell growth or viability, SRB; 0.3704 µM).
`CCCCCCCCCCCCCCCCCCOc1ccc(CC(=O)OCC[N+]2(C)CCCC2)cc1` gave an inhibition of 6.84% (NCI-H23; cell growth or viability, SRB; 10 µM).
`NCCCCC(=O)Nc1ccccc1/N=c1\cc(-c2ccc3c(c2)OCO3)oc2ccccc12` has an inhibition of -0.26% (MOLM-13; cell growth or viability, CCK-8; 1 µM).
For `C=C(C)[C@@H]1CC[C@]2(C)CC[C@]3(C)[C@H](CC[C@@H]4[C@@]5(C)CC[C@H](O)C(C)(C)[C@@H]5CC[C@]43C)[C@@H]12`, the inhibition was 1.81% (SIM-A9; NO release, inhibitor, Griess; 106.7 µM, LPS-stimulated).
With `CCCCCCCCCCCCCCCCCCOc1cccc(CC(=O)OCC[N+](CC)(CC)CC)c1` the inhibition was 64.3% (NCI-H23; cell growth or viability, SRB; 10 µM).
The inhibition of `NCCC(=O)Nc1cccc(/N=c2\cc(-c3ccc4c(c3)OCO4)oc3ccccc23)c1` is reported as 8.47% (MOLM-13; cell growth or viability, CCK-8; 1 µM).
With `CNCc1ccc(-c2cc(-c3nc(-c4ccc(S(=O)(=O)C(C)C)cc4)cnc3N)on2)cc1` the IC50 was 3.05 µM (CT26; cell growth or viability, ATP luminescence; 24 h).
For `Nc1nc2ccc(-c3c/c(=N\c4ccccc4NC(=O)C4CCNC4)c4ccccc4o3)cc2o1` (stereo not drawn), the inhibition was 41.4% (MOLM-13; cell growth or viability, CCK-8; 1 µM).
The inhibition of `CCCCCCCCCCCCCCCCCCOc1ccc(CC(=O)OCC[N+]2(C)CCOCC2)cc1` is reported as 5.91% (NCI-H23; cell growth or viability, SRB; 10 µM).
